The values that follow come from ChEMBL document CHEMBL1138832, “N2-substituted O6-cyclohexylmethylguanine derivatives: potent inhibitors of cyclin-dependent kinases 1 and 2” (J Med Chem, 2004).

The target of assay [1] is Cyclin-dependent kinase 1/cyclin B (Homo sapiens, UniProt P06493). Nature of the assay: Inhibitory activity against cyclin-dependent kinase 1-cyclin B. The assay is classed as protein-complex assay. In short, it runs like this:
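CDK1/cyclin B1 enzyme from starfish (Marthasterias glacialis) oocytes; kinase inhibition assayed by a method from earlier work.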

In assay [2] the target is T1, Cyclin-dependent kinase 2/cyclin A (Homo sapiens, UniProt P24941). The experiment in a line: Inhibition of cyclin-dependent kinase 2-cyclin A3 (CDK2). The assay is classed as protein-complex assay.
The target of assay [3] is T2, Cyclin-dependent kinase 2/cyclin A (Homo sapiens) (UniProt P24941+P20248+P78396). The experiment in a line: (§1) Inhibition of Cyclin-dependent kinase 2-Cyclin A3 at 10 uM. The assay is classed as protein-complex assay. In short, it runs like this:
(§2)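 Human CDK2/cyclin A kinase inhibition assay run by an earlier-published method. Solubility limited the highest concentration that could be tested to 10 µM.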

For assay [4], the system named is Cyclin-dependent kinase 1/cyclin B (starfish). The experiment in a line: Inhibition of Cyclin-dependent kinase 1-cyclin B at 10 uM. To be noted: Asteroidea.
The target in assay [5] is T1, Cyclin-dependent kinase 2/cyclin A. The description is as §1. The assay is classed as protein-complex assay. In short, it runs like this:
as §2

The target in assay [6] is Cyclin-dependent kinase 1/cyclin B (starfish). Nature of the assay: Inhibition of Cyclin-dependent kinase 1-cyclin B at 10 uM.
Assay [7] concerns the target T2, Cyclin-dependent kinase 2/cyclin A (Homo sapiens). Nature of the assay: Inhibition of cyclin-dependent kinase 2/Cyclin A3 at 10 uM. In kind it is protein-complex assay. In short, it runs like this:
as §2

The target in assay [8] is Cyclin-dependent kinase 1/cyclin B (Homo sapiens) (UniProt P06493+P14635+Q8WWL7+O95067). The experiment in a line: Inhibition of cyclin-dependent kinase 1/Cyclin B at 10 uM. The assay is classed as protein-complex assay. To be noted: Marthasterias glacialis. In short, it runs like this: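 Starfish (Marthasterias glacialis) oocyte CDK1/cyclin B1 kinase inhibition assay run by an earlier-published method. Solubility limited the highest concentration that could be tested to 10 µM.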

Assay [9] addresses T1, Cyclin-dependent kinase 2/cyclin A. The experiment in a line: Inhibition of Cyclin-dependent kinase 2-Cyclin A3 at 100 uM. The assay is classed as protein-complex assay.
Assay [10] addresses Cyclin-dependent kinase 1/cyclin B (starfish). Nature of the assay: Inhibition of Cyclin-dependent kinase 1-cyclin B at 100 uM.

Molecules are shown by their SMILES.

With `COc1cccc(Nc2nc(OCC3CCCCC3)c3[nH]cnc3n2)c1`, the IC50 – broadly, the concentration needed to halve the response being measured – in assay [1] worked out at 2200 nM. Take `Clc1cc(Cl)cc(Nc2nc(OCC3CCCCC3)c3[nH]cnc3n2)c1`: the IC50 in assay [1] came out at 13000 nM; in assay [2], 12000 nM. Take `CC(C)[C@@H](CO)Nc1nc(OCC2CCCCC2)c2[nH]cnc2n1`: the inhibition (in general, the share of the control response that was lost under treatment) in assay [3] stood at 19%; in assay [4] it was 1%.

Consider `Fc1cccc(Nc2nc(OCC3CCCCC3)c3[nH]cnc3n2)c1`, for which the inhibition in assay [3] was 62%; in assay [4], 69%. In assay [1], `CNS(=O)(=O)c1ccc(Nc2nc(OCC3CCCCC3)c3nc[nH]c3n2)cc1` showed a 50% inhibitory concentration (IC50) of 9 nM. `Clc1nc(OCC2CCCCC2)c2[nH]cnc2n1`: the inhibition in assay [3] amounted to 5%; in assay [4], 6%. As to `COC(=O)c1ccc(Nc2nc(OCC3CCCCC3)c3nc[nH]c3n2)cc1`, the IC50 stood at 25000 nM in assay [5] and 66000 nM in assay [6].

For the compound `NS(=O)(=O)c1ccc(NNc2nc(OCC3CCCCC3)c3[nH]cnc3n2)cc1`, the IC50 in assay [1] stood at 8900 nM; in assay [2], 4300 nM. For `CNC(=O)c1ccc(Nc2nc(OCC3CCCCC3)c3nc[nH]c3n2)cc1` the same measures were 400 nM and 200 nM. Regarding `c1ccc(Nc2nc(OCC3CCCCC3)c3nc[nH]c3n2)cc1`, the IC50 in [1] came to 1600 nM.

Consider `CN(C)c1nc(OCC2CCCCC2)c2[nH]cnc2n1`, for which the inhibition turned out to be 31% in assay [3] and 27% in assay [4]. For `CSc1ccc(Nc2nc(OCC3CCCCC3)c3[nH]cnc3n2)cc1` the same measures were 18% and 10%.

On to `OCc1cccc(Nc2nc(OCC3CCCCC3)c3[nH]cnc3n2)c1`, for which the IC50 in [1] was found to be 300 nM. As for `CC(C)[C@H](CO)Nc1nc(OCC2CCCCC2)c2[nH]cnc2n1`, the figures for the inhibition in assay [7] and in [4] were 20% and 2%, respectively. Consider `CC(C)Nc1nc(OCC2CCCCC2)c2[nH]cnc2n1`, for which the concentration for half-maximal inhibition (IC50) is 2000 nM in assay [1] and 1200 nM in [2].

As for `Fc1ccc(Nc2nc(OCC3CCCCC3)c3[nH]cnc3n2)cc1Cl`, the inhibition in assay [3] was 68%; in assay [4], 73%. Compound `CN(C)S(=O)(=O)c1ccc(Nc2nc(OCC3CCCCC3)c3nc[nH]c3n2)cc1` registered a half-inhibitory concentration (IC50) in assay [1] of 77 nM.

`CSc1cccc(Nc2nc(OCC3CCCCC3)c3nc[nH]c3n2)c1` displayed an IC50 in assay [1] of 2400 nM.

Take `OCCNc1nc(OCC2CCCCC2)c2[nH]cnc2n1`: the IC50 in [1] is 3200 nM; in assay [2] it was 2800 nM. `COc1cc(Nc2nc(OCC3CCCCC3)c3[nH]cnc3n2)ccc1S(N)(=O)=O`: the IC50 in [1] worked out at 103 nM.

In assay [1], `Brc1cccc(Nc2nc(OCC3CCCCC3)c3[nH]cnc3n2)c1` had an IC50 of 5300 nM.

Take `NS(=O)(=O)c1ccc(CNc2nc(OCC3CCCCC3)c3[nH]cnc3n2)s1`: the IC50 was 5700 nM in assay [1] and 5000 nM in [2].

Take `COc1ccc(Nc2nc(OCC3CCCCC3)c3[nH]cnc3n2)cc1`: in assay [1], the IC50 worked out at 790 nM. `C[S+]([O-])c1ccc(Nc2nc(OCC3CCCCC3)c3[nH]cnc3n2)cc1` (stereo unspecified) had an IC50 in [1] of 200 nM. For the compound `Fc1ccc(Nc2nc(OCC3CCCCC3)c3[nH]cnc3n2)cc1`, the inhibition in assay [3] was 27%; in assay [4], 20%. In [1], `CC(=O)c1ccc(Nc2nc(OCC3CCCCC3)c3[nH]cnc3n2)cc1` showed an IC50 of 500 nM. Turning to `CC[C@H](CO)Nc1nc(OCC2CCCCC2)c2[nH]cnc2n1`, the inhibition was determined as 62% in assay [3] and 43% in assay [4]. For `Fc1nc(OCC2CCCCC2)c2[nH]cnc2n1` the same measures were 4% and 7%. In the case of `CCc1cccc(Nc2nc(OCC3CCCCC3)c3[nH]cnc3n2)c1`, the IC50 in [1] turned out to be 37000 nM; in [2], 52000 nM. Further, the figures for the inhibition in [8] and in [3] were 32% and 37%, respectively.

In the case of `CC[C@@H](CO)Nc1nc(OCC2CCCCC2)c2[nH]cnc2n1`, the values for the inhibition in assay [3] and in assay [4] were 52% and 29%, respectively. For `c1csc(CNc2nc(OCC3CCCCC3)c3[nH]cnc3n2)c1`, the values for the IC50 in assay [1] and in assay [2] were 700 nM and 1700 nM, respectively. In assay [1], `NS(=O)(=O)c1cccc(Nc2nc(OCC3CCCCC3)c3nc[nH]c3n2)c1` displayed an IC50 of 240 nM. Still for that read-out and setting: then `CN(C)C(=O)c1ccc(Nc2nc(OCC3CCCCC3)c3[nH]cnc3n2)cc1`, with 600 nM. For `CNc1nc(OCC2CCCCC2)c2[nH]cnc2n1`, the figures for the IC50 in assay [1] and in assay [2] were 5300 nM and 5000 nM, respectively.

For `COc1ccc(Oc2nc(OCC3CCCCC3)c3[nH]cnc3n2)cc1`, the IC50 in assay [9] worked out at 42000 nM; in assay [10], 10000 nM. In turn, `N#CCc1ccc(Nc2nc(OCC3CCCCC3)c3[nH]cnc3n2)cc1` displayed an IC50 in assay [1] of 300 nM. On to `NC(=O)Cc1ccc(Nc2nc(OCC3CCCCC3)c3nc[nH]c3n2)cc1`, for which the IC50 amounted to 140 nM in assay [1] and 130 nM in [2].

Take `O=C(O)c1ccc(Nc2nc(OCC3CCCCC3)c3nc[nH]c3n2)cc1`: the IC50 in assay [1] is 1000 nM; in assay [2], 800 nM.

As to `CCNc1nc(OCC2CCCCC2)c2[nH]cnc2n1`, the results for the IC50 in [1] and in [2] were 3300 nM and 2800 nM, respectively.
